# ChEMBL document CHEMBL1938272 (Bioorg Med Chem, 2012)
# Molecular target: NAD(P)H dehydrogenase [quinone] 1 (Mus musculus) (UniProt Q64669)
# Assay: Induction of QR1 activity in mouse Hepa-1c1c7 cells using MTT as substrate by spectrophotometry
# Format: cell-based
# Conditions: not given
# How it was run: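 Mouse hepatoma Hepa 1c1c7 cells were incubated with compound, then permeabilised with digitonin. QR1 activity was read as MTT reduction to formazan at 595 nm, with crystal violet total protein run in parallel. Induction ratio is activity versus control; CD is the concentration doubling activity, derived only when the ratio is above 2.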
# Sequence of NAD(P)H dehydrogenase [quinone] 1 (Mus musculus) (Q64669 whole entry): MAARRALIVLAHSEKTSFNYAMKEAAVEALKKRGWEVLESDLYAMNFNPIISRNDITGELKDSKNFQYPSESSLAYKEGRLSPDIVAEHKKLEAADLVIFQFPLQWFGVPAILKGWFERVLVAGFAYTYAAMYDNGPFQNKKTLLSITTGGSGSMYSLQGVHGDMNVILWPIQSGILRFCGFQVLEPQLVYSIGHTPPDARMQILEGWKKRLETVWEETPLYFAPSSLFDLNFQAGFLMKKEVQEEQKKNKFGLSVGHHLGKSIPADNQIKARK
row,Structure (SMILES),CD
1,Cc1cccc(-c2nsc(-c3cccc(C)c3)n2)c1,4 µM
2,COc1cccc(-c2nsc(-c3cccc(OC)c3)n2)c1,4.03 µM
3,Brc1cccc(-c2nsc(-c3cccc(Br)c3)n2)c1,0.059 µM
4,Cc1ccc(Cl)cc1-c1nsc(-c2cc(Cl)ccc2C)n1,0.47 µM
5,c1cncc(-c2nsc(-c3cccnc3)n2)c1,53.1 µM

# Molecular target: NAD(P)H dehydrogenase [quinone] 1 (Mus musculus) (UniProt Q64669)
# Assay: Induction of QR1-mediated cytoprotective activity in mouse Hepa-1c1c7 cells at 50 uM assessed as cell survival
# Format: cell-based
# Conditions: not given
row,Structure (SMILES),Survival
1,Ic1ccccc1-c1nsc(-c2ccccc2I)n1,48.8%
2,Oc1cccc(-c2nsc(-c3cccc(O)c3)n2)c1,4%
3,c1cc(-c2nsc(-c3ccncc3)n2)ccn1,86.6%
4,Cc1cccc(-c2nsc(-c3cccc(C)c3)n2)c1,33.7%
5,COc1cccc(-c2nsc(-c3cccc(OC)c3)n2)c1,63.7%
6,c1ccc(-c2nsc(-c3ccccc3)n2)cc1,50.3%
7,Oc1ccc(-c2nsc(-c3ccc(O)cc3)n2)cc1,36.5%
8,Nc1ccc(-c2nsc(-c3ccc(N)cc3)n2)cc1,66.1%
9,Brc1cccc(-c2nsc(-c3cccc(Br)c3)n2)c1,79.3%
10,Cc1ccc(Cl)cc1-c1nsc(-c2cc(Cl)ccc2C)n1,37.9%
11,c1cncc(-c2nsc(-c3cccnc3)n2)c1,73.5%

# Molecular target: NAD(P)H dehydrogenase [quinone] 1 (Mus musculus) (UniProt Q64669)
# Assay: Induction of QR1 activity in mouse TAOc1 mutant Hepa cells using MTT as substrate by spectrophotometry
# Format: cell-based
# Conditions: not given
row,Structure (SMILES),CD
1,Ic1ccccc1-c1nsc(-c2ccccc2I)n1,6.3 µM
2,c1ccc(-c2nsc(-c3ccccc3)n2)cc1,18.6 µM
3,Brc1cccc(-c2nsc(-c3cccc(Br)c3)n2)c1,2.5 µM
4,Cc1ccc(Cl)cc1-c1nsc(-c2cc(Cl)ccc2C)n1,2 µM

# Molecular target: NAD(P)H dehydrogenase [quinone] 1 (Mus musculus) (UniProt Q64669)
# Assay: Induction of QR1-mediated cytoprotective activity in mouse TAOc1 mutant Hepa cells at 50 uM assessed as cell survival
# Format: cell-based
# Conditions: not given
row,Structure (SMILES),Survival
1,Ic1ccccc1-c1nsc(-c2ccccc2I)n1,69.8%
2,Oc1cccc(-c2nsc(-c3cccc(O)c3)n2)c1,63.7%
3,Cc1cccc(-c2nsc(-c3cccc(C)c3)n2)c1,94.9%
4,COc1cccc(-c2nsc(-c3cccc(OC)c3)n2)c1,76.3%
5,c1ccc(-c2nsc(-c3ccccc3)n2)cc1,85.9%
6,Brc1cccc(-c2nsc(-c3cccc(Br)c3)n2)c1,77.7%
7,Cc1ccc(Cl)cc1-c1nsc(-c2cc(Cl)ccc2C)n1,80.2%
8,c1cncc(-c2nsc(-c3cccnc3)n2)c1,71.6%

# Molecular target: NAD(P)H dehydrogenase [quinone] 1 (Mus musculus) (UniProt Q64669)
# Assay: Induction of QR1 activity in mouse BPrc1 cells using MTT as substrate by spectrophotometry
# Format: cell-based
# Conditions: not given
row,Structure (SMILES),CD
1,Ic1ccccc1-c1nsc(-c2ccccc2I)n1,8.1 µM
2,c1ccc(-c2nsc(-c3ccccc3)n2)cc1,49.7 µM
3,Brc1cccc(-c2nsc(-c3cccc(Br)c3)n2)c1,6.5 µM
4,Cc1ccc(Cl)cc1-c1nsc(-c2cc(Cl)ccc2C)n1,4.4 µM

# Molecular target: NAD(P)H dehydrogenase [quinone] 1 (Mus musculus) (UniProt Q64669)
# Assay: Induction of QR1-mediated cytoprotective activity in mouse BPrc1 cells at 50 uM assessed as cell survival
# Format: cell-based
# Conditions: not given
row,Structure (SMILES),Survival
1,Ic1ccccc1-c1nsc(-c2ccccc2I)n1,95.1%
2,Oc1cccc(-c2nsc(-c3cccc(O)c3)n2)c1,94.3%
3,Cc1cccc(-c2nsc(-c3cccc(C)c3)n2)c1,100%
4,COc1cccc(-c2nsc(-c3cccc(OC)c3)n2)c1,97.1%
5,c1ccc(-c2nsc(-c3ccccc3)n2)cc1,77.8%
6,Brc1cccc(-c2nsc(-c3cccc(Br)c3)n2)c1,92.3%
7,Cc1ccc(Cl)cc1-c1nsc(-c2cc(Cl)ccc2C)n1,91.5%
8,c1cncc(-c2nsc(-c3cccnc3)n2)c1,87.8%

# Test system: HEK293
# Assay: Inhibition of TNFalpha-activated NF-kappaB expressed in HEK293 cells at 50 uM by luciferase reporter gene assay
# Format: cell-based
# Conditions: not given
row,Structure (SMILES),inhibition
1,c1cc(-c2nsc(-c3ccncc3)n2)ccn1,7.2%
2,COc1cccc(-c2nsc(-c3cccc(OC)c3)n2)c1,93.9%
3,Brc1cccc(-c2nsc(-c3cccc(Br)c3)n2)c1,0%
4,Cc1ccc(Cl)cc1-c1nsc(-c2cc(Cl)ccc2C)n1,29.7%
5,c1cncc(-c2nsc(-c3cccnc3)n2)c1,30.9%

# Test system: not listed separately
# Assay: Inhibition of TNFalpha-activated NF-kappaB expressed in HEK293 cells by luciferase reporter gene assay
# Format: cell-based
# Conditions: not given
row,Structure (SMILES),IC50
1,Oc1cccc(-c2nsc(-c3cccc(O)c3)n2)c1,38.1 µM
2,Cc1cccc(-c2nsc(-c3cccc(C)c3)n2)c1,0.8 µM
3,COc1cccc(-c2nsc(-c3cccc(OC)c3)n2)c1,0.4 µM
4,c1ccc(-c2nsc(-c3ccccc3)n2)cc1,47.4 µM
5,Oc1ccc(-c2nsc(-c3ccc(O)cc3)n2)cc1,19.3 µM
6,Nc1ccc(-c2nsc(-c3ccc(N)cc3)n2)cc1,7.6 µM

# Test system: Radical scavenging activity
# Assay: Antioxidant activity assessed as DPPH free radical scavenging activity at 400 uM after 30 mins by spectrophotometry
# Format: functional
# Conditions: not given
row,Structure (SMILES),inhibition
1,Ic1ccccc1-c1nsc(-c2ccccc2I)n1,3.4%
2,c1cc(-c2nsc(-c3ccncc3)n2)ccn1,-35.6%
3,Cc1cccc(-c2nsc(-c3cccc(C)c3)n2)c1,1.9%
4,COc1cccc(-c2nsc(-c3cccc(OC)c3)n2)c1,-2.1%
5,Oc1ccc(-c2nsc(-c3ccc(O)cc3)n2)cc1,3.4%
6,Brc1cccc(-c2nsc(-c3cccc(Br)c3)n2)c1,1%
7,Cc1ccc(Cl)cc1-c1nsc(-c2cc(Cl)ccc2C)n1,1.3%

# Test system: MCF7
# Assay: Antiproliferative activity against human MCF7 cells after 72 hrs by SRB assay
# Format: functional, cell-based
# Conditions: MCF7, 72 h
# How it was run: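 MCF-7 breast cancer cells exposed to serially diluted compounds (DMSO) for 72 h at 37 °C in CO2 incubator; fixed with 10% trichloroacetic acid, stained with 0.4% SRB, OD read at 515 nm. Zero-day control of 1 × 10^4 cells per well processed after 30 min. Survival = (OD test − OD zero-day)/(OD control − OD zero-day) × 100; IC50 from survival.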
row,Structure (SMILES),IC50
1,Cc1cccc(-c2nsc(-c3cccc(C)c3)n2)c1,22.1 µM
2,COc1cccc(-c2nsc(-c3cccc(OC)c3)n2)c1,24.2 µM
3,c1ccc(-c2nsc(-c3ccccc3)n2)cc1,24.4 µM
4,Oc1ccc(-c2nsc(-c3ccc(O)cc3)n2)cc1,4.7 µM
5,Nc1ccc(-c2nsc(-c3ccc(N)cc3)n2)cc1,30.8 µM
6,Brc1cccc(-c2nsc(-c3cccc(Br)c3)n2)c1,31 µM
7,Cc1ccc(Cl)cc1-c1nsc(-c2cc(Cl)ccc2C)n1,29 µM

# Test system: RAW264.7
# Assay: Antiinflammatory activity in mouse RAW264.7 cells assessed as inhibition of LPS-induced NO production preincubated for 30 mins before LPS challenge measured after 24 hrs by Griess method
# Format: functional, cell-based
# Conditions: not given
row,Structure (SMILES),IC50
1,Ic1ccccc1-c1nsc(-c2ccccc2I)n1,30 µM
2,Oc1ccc(-c2nsc(-c3ccc(O)cc3)n2)cc1,13.5 µM
3,Nc1ccc(-c2nsc(-c3ccc(N)cc3)n2)cc1,23.3 µM

# Molecular target: T1, Aromatase (Homo sapiens, UniProt P11511)
# T1 sequence (P11511 whole entry): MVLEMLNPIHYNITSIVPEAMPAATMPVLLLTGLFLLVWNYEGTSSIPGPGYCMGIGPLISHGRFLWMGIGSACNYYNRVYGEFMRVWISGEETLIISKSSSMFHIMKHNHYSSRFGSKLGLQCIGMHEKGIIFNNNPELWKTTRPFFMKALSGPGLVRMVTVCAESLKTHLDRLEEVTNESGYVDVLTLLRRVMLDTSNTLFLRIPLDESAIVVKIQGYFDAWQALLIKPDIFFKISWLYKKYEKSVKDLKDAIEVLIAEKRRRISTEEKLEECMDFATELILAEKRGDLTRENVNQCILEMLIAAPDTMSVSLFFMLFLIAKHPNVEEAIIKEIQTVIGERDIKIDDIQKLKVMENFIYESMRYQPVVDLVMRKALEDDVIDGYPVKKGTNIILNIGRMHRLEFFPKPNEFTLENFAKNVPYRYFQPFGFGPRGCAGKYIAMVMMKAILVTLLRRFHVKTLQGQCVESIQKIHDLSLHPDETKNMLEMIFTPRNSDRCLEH
# Assay: Ratio of trans-resveratrol IC50 to compound IC50 for human aromatase
# Conditions: not given
row,Structure (SMILES),Ratio IC50
1,c1cc(-c2nsc(-c3ccncc3)n2)ccn1,30
2,c1cncc(-c2nsc(-c3cccnc3)n2)c1,125

# Molecular target: T1, Aromatase
# Assay: not given
# Conditions: 2 h, read-out: Imax
row,Structure (SMILES),inhibition at 50 µM
1,Ic1ccccc1-c1nsc(-c2ccccc2I)n1,39.4%
2,Oc1cccc(-c2nsc(-c3cccc(O)c3)n2)c1,24.4%
3,c1cc(-c2nsc(-c3ccncc3)n2)ccn1,98%
4,Cc1cccc(-c2nsc(-c3cccc(C)c3)n2)c1,32.9%
5,COc1cccc(-c2nsc(-c3cccc(OC)c3)n2)c1,26.6%
6,c1ccc(-c2nsc(-c3ccccc3)n2)cc1,60.2%
7,Oc1ccc(-c2nsc(-c3ccc(O)cc3)n2)cc1,50.4%
8,Nc1ccc(-c2nsc(-c3ccc(N)cc3)n2)cc1,70.4%
9,Brc1cccc(-c2nsc(-c3cccc(Br)c3)n2)c1,48.4%
10,Cc1ccc(Cl)cc1-c1nsc(-c2cc(Cl)ccc2C)n1,22%
11,c1cncc(-c2nsc(-c3cccnc3)n2)c1,97.2%

# Molecular target: T1, Aromatase
# Assay: not given
# Conditions: not given
row,Structure (SMILES),IC50
1,Ic1ccccc1-c1nsc(-c2ccccc2I)n1,> 50 µM
2,Oc1cccc(-c2nsc(-c3cccc(O)c3)n2)c1,> 50 µM
3,c1cc(-c2nsc(-c3ccncc3)n2)ccn1,0.8 µM
4,Cc1cccc(-c2nsc(-c3cccc(C)c3)n2)c1,> 50 µM
5,COc1cccc(-c2nsc(-c3cccc(OC)c3)n2)c1,> 50 µM
6,c1ccc(-c2nsc(-c3ccccc3)n2)cc1,> 50 µM
7,Oc1ccc(-c2nsc(-c3ccc(O)cc3)n2)cc1,> 50 µM
8,Nc1ccc(-c2nsc(-c3ccc(N)cc3)n2)cc1,26.5 µM
9,Brc1cccc(-c2nsc(-c3cccc(Br)c3)n2)c1,> 50 µM
10,Cc1ccc(Cl)cc1-c1nsc(-c2cc(Cl)ccc2C)n1,> 50 µM
11,c1cncc(-c2nsc(-c3cccnc3)n2)c1,0.2 µM

# Test system: RAW264.7
# Assay: Antiinflammatory activity in mouse RAW264.7 cells assessed as inhibition of LPS-induced NO production at 40 uM preincubated for 30 mins before LPS challenge by Griess method
# Conditions: not given
row,Structure (SMILES),inhibition at 40 µM
1,Ic1ccccc1-c1nsc(-c2ccccc2I)n1,30%
2,Oc1cccc(-c2nsc(-c3cccc(O)c3)n2)c1,47.4%
3,c1cc(-c2nsc(-c3ccncc3)n2)ccn1,0.9%
4,Cc1cccc(-c2nsc(-c3cccc(C)c3)n2)c1,0.9%
5,COc1cccc(-c2nsc(-c3cccc(OC)c3)n2)c1,17.6%
6,c1ccc(-c2nsc(-c3ccccc3)n2)cc1,55.7%
7,Oc1ccc(-c2nsc(-c3ccc(O)cc3)n2)cc1,93.7%
8,Brc1cccc(-c2nsc(-c3cccc(Br)c3)n2)c1,22.8%
9,Cc1ccc(Cl)cc1-c1nsc(-c2cc(Cl)ccc2C)n1,25.9%
10,c1cncc(-c2nsc(-c3cccnc3)n2)c1,1.3%
